In ChEMBL document CHEMBL1125060, “Synthesis and biological evaluation of carbocyclic analogues of lyxofuranosides of 2-amino-6-substituted-purines and 2-amino-6-substituted-8-azapurines” (1990):
≈ marks a conversion by molar mass, not a printed value.

Key:
Vero [1] = assay: In vitro antiviral activity against herpes simplex virus type 1 (E-377 strain) in Vero host cell cultures (MTC/ID50); assay type: functional, Chlorocebus sabaeus
Method in brief: (§1)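 CPE inhibition assay with HSV-1 strain E-377 replicating in Vero cells. ID50 is the minimum concentration (μg/mL) inhibiting CPE by 50%, from regression with semilog curve fitting. MTC is the minimum concentration (μg/mL) giving any cytotoxicity. TI is MTC divided by ID50.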

Vero [2] = assay: (§2) In vitro antiviral activity against herpes simplex virus type 1 (E-377 strain) in Vero host cell cultures; assay type: functional, Chlorocebus sabaeus; method in brief: as §1
Vero [3] = assay: In vitro minimum drug concentration that inhibited herpes simplex virus type 1 (E-377 strain) virus-induced cytopathogenic effects by 50% in vero cells; assay type: functional; conditions: Chlorocebus sabaeus, read-out: ID50 (the source's name); method in brief: as §1
Vero [4] = assay: Minimum concentration (ug/mL) for in vitro antiviral activity against herpes simplex virus type 1 (E-377 strain) in Vero host cell cultures; assay type: functional, Chlorocebus sabaeus; method in brief: as §1
P388 [5] = assay: In vitro inhibition against P-388 mouse leukemia cells using growth inhibition assay at the concentration of 100 ug/mL; assay type: functional
Method in brief: (§3)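 P-388 mouse leukemia cells in culture, by the National Cancer Institute protocol. Tested at 6.25-100 μg/mL and reported as percent growth inhibition. Carbocyclic adenosine is the positive control.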

P388 [6] = assay: In vitro inhibition against P-388 mouse leukemia cells using growth inhibition assay at the concentration of 12.5 ug/mL; assay type: functional; method in brief: as §3
P388 [7] = assay: In vitro inhibition against P-388 mouse leukemia cells using growth inhibition assay at the concentration of 25 ug/mL; assay type: functional; method in brief: as §3
P388 [8] = assay: In vitro inhibition against P-388 mouse leukemia cells using growth inhibition assay at the concentration of 50 ug/mL; assay type: functional; method in brief: as §3
P388 [9] = assay: In vitro inhibition against P-388 mouse leukemia cells using growth inhibition assay at the concentration of 6.25 ug/mL; assay type: functional; method in brief: as §3
MDCK [10] = assay: In vitro antiviral activity against influenza virus (type A0/PR/8/34) in Madin-Darby canine kidney (MDCK) host cell cultures; assay type: functional, Canis lupus familiaris
Vero [11] = assay: In vitro minimum drug concentration that inhibited herpes simplex virus type 1 (E-377 strain)-induced cytopathogenic effects by 50% in vero cell cultures; assay type: functional; conditions: Chlorocebus sabaeus, read-out: ID50 (the source's name); method in brief: as §1
MDCK [12] = assay: Minimum concentration (ug/mL) for in vitro antiviral activity against influenza virus (type A0/PR/8/34) in Madin-Darby canine kidney (MDCK) host cell cultures; assay type: functional, Canis lupus familiaris
Method in brief: (§4)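 MDCK host cell cultures infected with influenza A0/PR/8/34, scored for inhibition of virus-induced cytopathogenic effect (CPE). ID50 is the minimum drug concentration (μg/mL) that cut CPE by 50%, from semilog regression curve fitting. MTC is the minimum concentration (μg/mL) at which any cytotoxicity was seen. Therapeutic index is MTC divided by ID50.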

MRC5 [13] = assay: Cytotoxicity against MRC5 (human diploid embryonic lung cells) cell monolayer cultures at the concentration of 320 uM; Slightly toxic; assay type: functional, cell-based
MRC5 [14] = assay: Cytotoxicity against MRC5 (human diploid embryonic lung cells)cell monolayer cultures at the concentration of 1000 uM; Slightly toxic; assay type: functional, cell-based
MRC5 [15] = assay: Cytotoxicity against MRC5 (human diploid embryonic lung cells)cell monolayer cultures at the concentration of 100 uM; assay type: functional
MRC5 [16] = assay: Cytotoxicity against MRC5 (human diploid embryonic lung cells)cell monolayer cultures at the concentration of 32 uM; assay type: functional
MRC5 [17] = assay: Effect of compound on yields of human cytomegalovirus (HCMV) in MRC5 (human diploid embryonic lung cells)cell monolayer cultures at the concentration of 100 uM; assay type: functional
Method in brief: (§5)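 Virus yield reduction assay with HCMV strain Ad169, passaged, titrated and assayed in MRC5 human diploid embryonic lung cells. Virus yields are read as PFU. Includes a virus control and a DHPG positive control.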

MRC5 [18] = assay: Effect of compound on yields of human cytomegalovirus (HCMV) in MRC5 (human diploid embryonic lung cells)cell monolayer cultures at the concentration of 3.2 uM; assay type: functional; method in brief: as §5
MRC5 [19] = assay: Effect of compound on yields of human cytomegalovirus (HCMV) in MRC5 (human diploid embryonic lung cells)cell monolayer cultures at the concentration of 320 uM; assay type: functional; method in brief: as §5
MRC5 [20] = assay: Effect of compound on yields of human cytomegalovirus (HCMV) in MRC5 (human diploid embryonic lung cells)cell monolayer cultures at the concentration of 32 uM; assay type: functional; method in brief: as §5
MRC5 [21] = assay: Effect of compound treatment on yields of human cytomegalovirus (HCMV) in MRC5 (human diploid embryonic lung cells)cell monolayer cultures at the concentration of 1000 uM; assay type: functional; method in brief: as §5
MRC5 [22] = assay: Cytotoxicity against MRC5 (human diploid embryonic lung cells)cell monolayer cultures by using MTT [3-(4,5-Dimethylthiazol-2-yl)-2,5-diphenyltetrazolium bromide]assay at the concentration of 32 uM; assay type: functional
Method in brief: (§6)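 MRC5 human diploid embryonic lung cell monolayers. Cytotoxicity is quantified by host-cell mitochondrial reduction of MTT to MTT formazan. It was run alongside the HCMV yield reduction assay.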

MRC5 [23] = assay: Cytotoxicity against MRC5 (human diploid embryonic lung cells)cell monolayer cultures by using MTT [3-(4,5-Dimethylthiazol-2-yl)-2,5-diphenyltetrazolium bromide]assay at the concentration of 100 uM; assay type: functional; method in brief: as §6
MRC5 [24] = assay: Cytotoxicity against MRC5 (human diploid embryonic lung cells) cell monolayer cultures by using MTT [3-(4,5-Dimethylthiazol-2-yl)-2,5-diphenyltetrazolium bromide]assay at the concentration of 1000 uM; assay type: functional; method in brief: as §6
MRC5 [25] = assay: Cytotoxicity against MRC5 (human diploid embryonic lung cells) cell monolayer cultures by using MTT [3-(4,5-Dimethylthiazol-2-yl)-2,5-diphenyltetrazolium bromide]assay at the concentration of 320 uM; assay type: functional; method in brief: as §6
MRC5 [26] = assay: Effect of compound on yields of human cytomegalovirus (HCMV) in MRC5 (human diploid embryonic lung cells)cell monolayer cultures at the concentration of 0 uM; assay type: functional; method in brief: as §5
Vero [27] = assay: as §2; assay type: functional; conditions: Chlorocebus sabaeus, read-out: ID50 (the source's name); method in brief: as §1
Vero [28] = assay: as §2; assay type: functional, Chlorocebus sabaeus; remark: listed apart in the source
Method in brief: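 CPE-inhibition assay: HSV-1 strain E-377 replicating in African green monkey kidney (Vero) cells. ID50 is the minimum drug concentration (μg/mL) giving 50% CPE inhibition, taken from semilog regression curve fitting. Cytotoxicity was scored as the minimum concentration (μg/mL) showing any toxicity (MTC). TI = MTC/ID50.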

MRC5 [29] = assay: Effect of compound on yields of human cytomegalovirus (HCMV) in MRC5 (human diploid embryonic lung cells)cell monolayer cultures at the concentration of 10 uM; assay type: functional; method in brief: as §5
MRC5 [30] = assay: Effect of compound treatment on yields of human cytomegalovirus (HCMV) in MRC5 (human diploid embryonic lung cells) monolayer cultures at the concentration of 32 uM; assay type: functional; method in brief: as §5
MDCK [31] = assay: In vitro minimum drug concentration that inhibited the influenza virus-induced cytopathogenic effects by 50% in Madin-Darby canine kidney (MDCK) host cell cultures; assay type: functional; conditions: Canis lupus familiaris, read-out: ID50 (the source's name); method in brief: as §4
MDCK [32] = assay: In vitro antiviral activity against influenza virus (type A0/PR/8/34) in Madin-Darby canine kidney (MDCK) host cell cultures (MTC/ID50); assay type: functional, Canis lupus familiaris; method in brief: as §4

Nc1nc2c(ncn2COCCO)c(=O)[nH]1 [ACYCLOVIR]
Therapeutic index (Vero [1]): >240.3
Virus rating (Vero [2]): 6.2
IC50 (Vero [3]): 0.9 µg/mL (≈ 4 µM)
MTC (Vero [4]): >255.2 µg/mL

Nc1ncnc2c1ncn2[C@@H]1C[C@H](CO)[C@@H](O)[C@H]1O [ARISTEROMYCIN]
inhibition at 100 µg/mL (P388 [5]): 100%
inhibition at 12.5 µg/mL (P388 [6]): 100%
inhibition at 25 µg/mL (P388 [7]): 100%
inhibition at 50 µg/mL (P388 [8]): 100%
inhibition at 6.25 µg/mL (P388 [9]): 100%

Nc1nc(N)c2ncn(C3CC(CO)C(O)C3O)c2n1 (centres undefined)
Virus rating (MDCK [10]): 0
inhibition at 100 µg/mL (P388 [5]): 42.3%
inhibition at 12.5 µg/mL (P388 [6]): 0%
inhibition at 25 µg/mL (P388 [7]): 0%
inhibition at 50 µg/mL (P388 [8]): 11.3%
inhibition at 6.25 µg/mL (P388 [9]): 0%
Therapeutic index (Vero [1]): 1.4
Virus rating (Vero [2]): 0.6 VR
MTC (Vero [4]): 280.3 µg/mL
IC50 (Vero [11]): 195 µg/mL (≈ 696 µM)

Nc1nc(O)c2nnn(C3CC(CO)C(O)C3O)c2n1 (centres undefined)
MTC (MDCK [12]): 95 µg/mL
Virus rating (MDCK [10]): 0.2
inhibition at 100 µg/mL (P388 [5]): 63.9%
inhibition at 12.5 µg/mL (P388 [6]): 0%
inhibition at 25 µg/mL (P388 [7]): 5%
inhibition at 50 µg/mL (P388 [8]): 27.4%
inhibition at 6.25 µg/mL (P388 [9]): 0%
Virus rating (Vero [2]): 0
MTC (Vero [4]): 300.3 µg/mL

Nc1nc(O)c2ncn(C3CC(CO)C(O)C3O)c2n1 (centres undefined)
Virus rating (MDCK [10]): 0
Gross morphology (MRC5 [13]): Toxic
Gross morphology (MRC5 [14]): Toxic
Gross morphology (MRC5 [15]): 0
Gross morphology (MRC5 [16]): 0
HCMV yield (MRC5 [17]): 3.7 log10 pfu/mL
HCMV yield reduction (MRC5 [17]): 1.7 log10 pfu/mL
HCMV yield (MRC5 [18]): 4.9 log10 pfu/mL
HCMV yield reduction (MRC5 [18]): 0.5 log10 pfu/mL
HCMV yield (MRC5 [19]): 2.5 log10 pfu/mL
HCMV yield reduction (MRC5 [19]): 2.9 log10 pfu/mL
HCMV yield (MRC5 [20]): 4.2 log10 pfu/mL
HCMV yield reduction (MRC5 [20]): 1.2 log10 pfu/mL
HCMV yield (MRC5 [21]): < 0.6 log10 pfu/mL
HCMV yield reduction (MRC5 [21]): > 4.8 log10 pfu/mL
Control (MRC5 [22]): 103%
Control (MRC5 [23]): 97%
Control (MRC5 [24]): 88%
Control (MRC5 [25]): 93%
HCMV yield (MRC5 [26]): 5.4 log10 pfu/mL
inhibition at 100 µg/mL (P388 [5]): 71.6%
inhibition at 12.5 µg/mL (P388 [6]): 9.1%
inhibition at 25 µg/mL (P388 [7]): 42.1%
inhibition at 50 µg/mL (P388 [8]): 58.4%
inhibition at 6.25 µg/mL (P388 [9]): 0%
Virus rating (Vero [2]): 2.1
IC50 (Vero [27]): 83.4 µg/mL (≈ 297 µM)
MTC (Vero [4]): >299.3 µg/mL
TI (Vero [28]): >3.6
HCMV yield (MRC5 [29]): 4.8 log10 pfu/mL
HCMV yield reduction (MRC5 [29]): 0.6 log10 pfu/mL

Nc1nc2c(ncn2COC(CO)CO)c(=O)[nH]1 [GANCICLOVIR]
HCMV yield (MRC5 [30]): 2.4 log10 pfu/mL
HCMV yield reduction (MRC5 [30]): 3 log10 pfu/mL

Nc1nc(Cl)c2ncn(C3CC(CO)C(O)C3O)c2n1 (centres undefined)
Virus rating (MDCK [10]): 0
inhibition at 100 µg/mL (P388 [5]): 2.8%
inhibition at 12.5 µg/mL (P388 [6]): 0%
inhibition at 25 µg/mL (P388 [7]): 0%
inhibition at 50 µg/mL (P388 [8]): 0%
inhibition at 6.25 µg/mL (P388 [9]): 0%
Virus rating (Vero [2]): 0
MTC (Vero [4]): 299.7 µg/mL

Nc1nc(Cl)c2nnn(C3CC(CO)C(O)C3O)c2n1 (centres undefined)
MTC (MDCK [12]): >256.3 µg/mL
Virus rating (MDCK [10]): 0.3
inhibition at 100 µg/mL (P388 [5]): 99.1%
inhibition at 12.5 µg/mL (P388 [6]): 0%
inhibition at 25 µg/mL (P388 [7]): 14.2%
inhibition at 50 µg/mL (P388 [8]): 40.1%
inhibition at 6.25 µg/mL (P388 [9]): 0%
Virus rating (Vero [2]): 0
MTC (Vero [4]): 300.7 µg/mL

Nc1ncnc2c1ncn2[C@@H]1O[C@H](CO)[C@@H](O)[C@@H]1O [VIDARABINE]
Therapeutic index (Vero [1]): 5.6
Virus rating (Vero [2]): 2.4
IC50 (Vero [27]): 4.8 µg/mL (≈ 18 µM)
MTC (Vero [4]): 26.8 µg/mL

NC(=O)c1ncn([C@@H]2O[C@H](CO)[C@@H](O)[C@H]2O)n1 [RIBAVIRIN]
IC50 (MDCK [31]): 3.1 µg/mL (≈ 12.7 µM)
MTC (MDCK [12]): 32 µg/mL
Therapeutic index (MDCK [32]): 10.3
Virus rating (MDCK [10]): 3.4

Nc1nc(N)c2nnn(C3CC(CO)C(O)C3O)c2n1 (centres undefined)
Virus rating (MDCK [10]): 0
inhibition at 100 µg/mL (P388 [5]): 58.4%
inhibition at 12.5 µg/mL (P388 [6]): 0%
inhibition at 25 µg/mL (P388 [7]): 12.2%
inhibition at 50 µg/mL (P388 [8]): 31.5%
inhibition at 6.25 µg/mL (P388 [9]): 0%
Virus rating (Vero [2]): 0
MTC (Vero [4]): >294.8 µg/mL
